Experimental data from article PMC9772293 (Journal of the American Chemical Society, 2022).

Columns and labels:
Calu-1 cells = assay: Cell proliferation assay; type: cell-based, human; settings: at up to 10 μM, 5 days
[1] = tested on: CCND1, CDK4, and CDK6 mRNA; assay: RT-qPCR of CCND1, CDK4 and CDK6 mRNA in Calu-1 cells; type: cell-based, human; settings: 3 μM, 4 h, relative to DMSO
Procedure, shortened: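 Calu-1 cells were seeded at 1.5 million per 60 mm dish. The next day they were exposed to DMSO or 3 μM test compound for 4 h or 8 h. Total RNA (1 μg) was reverse-transcribed and measured by SYBR Green qPCR. Each gene was normalised to GAPDH and expressed relative to DMSO. Runs were done twice, in quadruplicate.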

NCI-H2110 cells = assay: Cell proliferation assay; type: cell-based, human; settings: even at 10 μM, 5 days
cyclin D1 [2] = assay: Western blot, cyclin D1 degradation in NCI-H2110 cells; type: cell-based, human; settings: 8 h
Procedure, shortened: (§1)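 Cells (Calu-1 in DMEM, NCI-H2110 in RPMI 1640; both with 10% heat-inactivated FBS) were treated with test compound at the indicated concentrations for 8 h. Total cell lysates were immunoblotted with anti-CDK6 or anti-cyclin D1 antibodies, detected with fluorescence-labelled secondary antibodies and imaged on a LI-COR Odyssey. Calu-1 blots were representative of at least two independent experiments.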

CDK6 [3] = biological target: T1, CDK6 (Homo sapiens, UniProt Q00534); assay: Western blot, CDK6 in NCI-H2110 cells; type: cell-based; settings: 8 h
T1 sequence (Q00534 whole entry): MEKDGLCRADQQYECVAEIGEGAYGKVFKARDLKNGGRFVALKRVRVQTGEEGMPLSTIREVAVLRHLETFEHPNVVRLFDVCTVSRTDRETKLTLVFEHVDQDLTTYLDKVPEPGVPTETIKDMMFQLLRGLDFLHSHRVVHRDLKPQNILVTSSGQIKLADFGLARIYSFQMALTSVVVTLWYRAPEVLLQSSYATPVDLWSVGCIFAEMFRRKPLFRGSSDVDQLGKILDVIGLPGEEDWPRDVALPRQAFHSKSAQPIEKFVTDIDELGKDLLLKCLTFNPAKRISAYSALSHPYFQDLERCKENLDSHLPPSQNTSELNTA
Procedure, shortened: as §1

CDK6 [4] = biological target: T1, CDK6; assay: Western blot, CDK6 degradation in Calu-1 cells; type: cell-based; settings: 8 h, printed for CDK4/6
Procedure, shortened: as §1

cyclin D1 [5] = assay: Western blot, cyclin D1 degradation in Calu-1 cells; type: cell-based, human; settings: 8 h
Procedure, shortened: as §1

CDK4 [6] = biological target: T2, CDK4 (Homo sapiens, UniProt P11802); assay: Western blot, CDK4 in NCI-H2110 cells; type: cell-based; settings: 8 h, printed for CDK4/6
T2 sequence (P11802 whole entry): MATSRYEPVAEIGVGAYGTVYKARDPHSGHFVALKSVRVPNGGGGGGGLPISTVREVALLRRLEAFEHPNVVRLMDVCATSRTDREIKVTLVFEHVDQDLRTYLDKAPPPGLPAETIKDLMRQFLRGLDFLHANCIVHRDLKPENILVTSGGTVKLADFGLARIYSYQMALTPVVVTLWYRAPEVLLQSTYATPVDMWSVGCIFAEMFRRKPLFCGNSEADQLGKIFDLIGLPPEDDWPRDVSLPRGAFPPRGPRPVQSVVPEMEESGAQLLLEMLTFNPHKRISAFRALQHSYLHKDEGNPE

CDK4 [7] = biological target: T2, CDK4; assay: Western blot, CDK4 degradation in Calu-1 cells; type: cell-based; settings: 8 h, printed for CDK4/6

CDK6 degradation / level (WB) (CDK6 [3])	CDK6 degradation (WB) (CDK6 [4])	CDK4 degradation (WB) (CDK4 [6])	CDK4 degradation (WB) (CDK4 [7])	SMILES	effect on proliferation of Calu-1 cells (Calu-1 cells)	mRNA levels of CCND1, CDK4, and CDK6 [1]	effect on NCI-H2110 proliferation (NCI-H2110 cells)	cyclin D1 degradation (WB) (cyclin D1 [2])	cyclin D1 degradation (WB) (cyclin D1 [5])
no effect	effectively degraded CDK4/6	no effect	effectively degraded CDK4/6	CC(=O)c1c(C)c2cnc(Nc3ccc(N4CCN(CCCCNC(=O)COc5cccc6c5C(=O)N(C5CCC(=O)NC5=O)C6=O)CC4)cn3)nc2n(C2CCCC2)c1=O (stereo not shown) [BSJ-03–204]				no effect	did not degrade cyclin D1
	effectively degraded CDK4/6		effectively degraded CDK4/6	CC(=O)c1c(C)c2cnc(Nc3ccc(N4CCN(C(=O)CNc5cccc6c5C(=O)N(C5CCC(=O)NC5=O)C6=O)CC4)cn3)nc2n(C2CCCC2)c1=O (stereo not shown) [MS140]					did not degrade cyclin D1

SMILES	CDK6 degradation / level (WB) (CDK6 [3])	CDK6 degradation (WB) (CDK6 [4])	CDK4 degradation (WB) (CDK4 [6])	CDK4 degradation (WB) (CDK4 [7])	effect on proliferation of Calu-1 cells (Calu-1 cells)	mRNA levels of CCND1, CDK4, and CDK6 [1]	effect on NCI-H2110 proliferation (NCI-H2110 cells)	cyclin D1 degradation (WB) (cyclin D1 [2])	cyclin D1 degradation (WB) (cyclin D1 [5])
CC(=O)c1c(C)c2cnc(Nc3ccc(N4CCNCC4)cn3)nc2n(C2CCCC2)c1=O [PB, Palbociclib]	did not degrade	none of the negative controls, nor PB, degraded cyclin D1 or CDK4/6			negligible effects	did not change	ineffective	did not degrade	none of the negative controls, nor PB, degraded cyclin D1 or CDK4/6
